Assay results as given in ChEMBL document CHEMBL5247575 (J Med Chem, 2018).

Experiments:
[1] = test system: Acinetobacter baumannii; assay: Synergistic antibacterial activity against Acinetobacter baumannii PR359 producing OXA-23 assessed as cefepime MIC at 8 ug/ml by broth microdilution method; assay type: functional; settings: dose 8 µg/ml
[2] = test system: Acinetobacter baumannii; assay: Synergistic antibacterial activity against Acinetobacter baumannii PR319 producing OXA-23/24/40 assessed as meropenem MIC at 4 ug/ml by broth microdilution method; assay type: functional; settings: dose 4 µg/ml
[3] = test system: Pseudomonas aeruginosa; assay: Synergistic antibacterial activity against Pseudomonas aeruginosa 715 assessed as meropenem MIC at 8 ug/ml by broth microdilution method; assay type: functional; settings: dose 8 µg/ml
[4] = test system: Klebsiella pneumoniae; assay: Synergistic antibacterial activity against Klebsiella pneumoniae 972/1910 producing KPC-3 assessed as meropenem MIC at 8 ug/ml by broth microdilution method; assay type: functional; settings: dose 8 µg/ml
[5] = test system: Klebsiella pneumoniae; assay: Synergistic antibacterial activity against Klebsiella pneumoniae CAV 1543 producing OXA-48 assessed as meropenem MIC at 8 ug/ml by broth microdilution method; assay type: functional; settings: dose 8 µg/ml
[6] = test system: Escherichia coli; assay: Synergistic antibacterial activity against Escherichia coli DH10B transfected with pBR322-catI-KPC-2 assessed as cefepime MIC at 8 ug/ml by broth microdilution method; assay type: functional; settings: dose 8 µg/ml
Outline: (§1)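 Broth microdilution per CLSI guidelines, using custom frozen panels. […] Each partner drug was also tested alone. MICs were run in triplicate and the modal value is reported.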

[7] = test system: Klebsiella pneumoniae; assay: Synergistic antibacterial activity against Klebsiella pneumoniae 935/1884 producing KPC-3 assessed as cefepime MIC at 4 ug/ml by broth microdilution method; assay type: functional; settings: dose 4 µg/ml
[8] = test system: Pseudomonas aeruginosa; assay: Synergistic antibacterial activity against Pseudomonas aeruginosa CL232 assessed as cefepime MIC at 4 ug/ml by broth microdilution method; assay type: functional; settings: dose 4 µg/ml
[9] = test system: Klebsiella pneumoniae; assay: Synergistic antibacterial activity against Klebsiella pneumoniae NY BS producing OXA-232 assessed as cefepime MIC at 8 ug/ml by broth microdilution method; assay type: functional; settings: dose 8 µg/ml
[10] = test system: Klebsiella pneumoniae; assay: Synergistic antibacterial activity against Klebsiella pneumoniae 1315/2198 producing KPC-3 assessed as cefepime MIC at 4 ug/ml by broth microdilution method; assay type: functional; settings: dose 4 µg/ml; outline: as §1
[11] = test system: Acinetobacter baumannii; assay: Synergistic antibacterial activity against Acinetobacter baumannii PR476 producing OXA-24/40 assessed as cefepime MIC at 8 ug/ml by broth microdilution method; assay type: functional; settings: dose 8 µg/ml
[12] = test system: Klebsiella pneumoniae; assay: Synergistic antibacterial activity against Klebsiella pneumoniae 776/1742 producing KPC-2 assessed as meropenem MIC at 8 ug/ml by broth microdilution method; assay type: functional; settings: dose 8 µg/ml
[13] = test system: Bacteria; assay: Inhibition of bacteria PDC-3 assessed as second order rate constant K2/K using nitrocefin as substrate
[14] = test system: Klebsiella pneumoniae; assay: Synergistic antibacterial activity against Klebsiella pneumoniae 1354/2241 producing KPC-3 assessed as cefepime MIC at 8 ug/ml by broth microdilution method; assay type: functional; settings: dose 8 µg/ml; outline: as §1
[15] = test system: Acinetobacter baumannii; assay: Synergistic antibacterial activity against Acinetobacter baumannii PR381 producing OXA-24/40 assessed as cefepime MIC at 8 ug/ml by broth microdilution method; assay type: functional; settings: dose 8 µg/ml
[16] = test system: Acinetobacter baumannii; assay: Synergistic antibacterial activity against Acinetobacter baumannii PR319 producing OXA-23/24/40 assessed as meropenem MIC at 8 ug/ml by broth microdilution method; assay type: functional; settings: dose 8 µg/ml
[17] = test system: Klebsiella pneumoniae; assay: Synergistic antibacterial activity against Klebsiella pneumoniae 901/1860 producing KPC-3 assessed as cefepime MIC at 4 ug/ml by broth microdilution method; assay type: functional; settings: dose 4 µg/ml
[18] = test system: Klebsiella pneumoniae; assay: Synergistic antibacterial activity against Klebsiella pneumoniae 1315/2198 producing KPC-3 assessed as meropenem MIC at 8 ug/ml by broth microdilution method; assay type: functional; settings: dose 8 µg/ml; outline: as §1
[19] = test system: Klebsiella pneumoniae; assay: Synergistic antibacterial activity against Klebsiella pneumoniae jefferson 1775 producing OXA-48 assessed as cefepime MIC at 4 ug/ml by broth microdilution method; assay type: functional; settings: dose 4 µg/ml
[20] = test system: Acinetobacter baumannii; assay: Synergistic antibacterial activity against Acinetobacter baumannii PR359 producing OXA-23 assessed as meropenem MIC at 4 ug/ml by broth microdilution method; assay type: functional; settings: dose 4 µg/ml
[21] = test system: Klebsiella pneumoniae; assay: Synergistic antibacterial activity against Klebsiella pneumoniae CAV 1636 producing OXA-181 assessed as meropenem MIC at 4 ug/ml by broth microdilution method; assay type: functional; settings: dose 4 µg/ml
[22] = test system: Klebsiella pneumoniae; assay: Synergistic antibacterial activity against Klebsiella pneumoniae jefferson 1775 producing OXA-48 assessed as meropenem MIC at 8 ug/ml by broth microdilution method; assay type: functional; settings: dose 8 µg/ml
[23] = test system: Bacteria; assay: Inhibition of bacteria KPC-2 assessed as half life using nitrocefin as substrate
[24] = test system: Acinetobacter baumannii; assay: Synergistic antibacterial activity against ADC deleted Acinetobacter baumannii assessed as cefepime MIC at 4 ug/ml by broth microdilution method; assay type: functional; settings: dose 4 µg/ml
[25] = test system: Klebsiella pneumoniae; assay: Synergistic antibacterial activity against Klebsiella pneumoniae 1084/1957 producing KPC-3 assessed as meropenem MIC at 8 ug/ml by broth microdilution method; assay type: functional; settings: dose 8 µg/ml; outline: as §1
[26] = test system: Pseudomonas aeruginosa; assay: Synergistic antibacterial activity against Pseudomonas aeruginosa 839 assessed as meropenem MIC at 4 ug/ml by broth microdilution method; assay type: functional; settings: dose 4 µg/ml
[27] = test system: Klebsiella pneumoniae; assay: Synergistic antibacterial activity against Klebsiella pneumoniae 1398/2291 producing KPC-3 assessed as cefepime MIC at 4 ug/ml by broth microdilution method; assay type: functional; settings: dose 4 µg/ml; outline: as §1
[28] = test system: Klebsiella pneumoniae; assay: Synergistic antibacterial activity against Klebsiella pneumoniae 1354/2241 producing KPC-3 assessed as meropenem MIC at 4 ug/ml by broth microdilution method; assay type: functional; settings: dose 4 µg/ml; outline: as §1
[29] = test system: Acinetobacter baumannii; assay: Synergistic antibacterial activity against Acinetobacter baumannii PR476 producing OXA-24/40 assessed as cefepime MIC at 4 ug/ml by broth microdilution method; assay type: functional; settings: dose 4 µg/ml
[30] = test system: Bacteria; assay: Inhibition of bacteria ADC-7 assessed as half life using nitrocefin as substrate
[31] = test system: Klebsiella pneumoniae; assay: Synergistic antibacterial activity against Klebsiella pneumoniae jefferson 1773 producing OXA-181 assessed as cefepime MIC at 4 ug/ml by broth microdilution method; assay type: functional; settings: dose 4 µg/ml
[32] = test system: Klebsiella pneumoniae; assay: Synergistic antibacterial activity against Klebsiella pneumoniae CAV 1543 producing OXA-48 assessed as cefepime MIC at 4 ug/ml by broth microdilution method; assay type: functional; settings: dose 4 µg/ml
[33] = test system: Escherichia coli; assay: Synergistic antibacterial activity against Escherichia coli DH10B assessed as meropenem MIC at 8 ug/ml by broth microdilution method; assay type: functional; settings: dose 8 µg/ml
[34] = test system: Klebsiella pneumoniae; assay: Synergistic antibacterial activity against Klebsiella pneumoniae CAV 1636 producing OXA-181 assessed as meropenem MIC at 8 ug/ml by broth microdilution method; assay type: functional; settings: dose 8 µg/ml
[35] = test system: Escherichia coli; assay: Synergistic antibacterial activity against Escherichia coli DH10B transfected with pBC SK (-) KPC-2 assessed as meropenem MIC at 4 ug/ml by broth microdilution method; assay type: functional; settings: dose 4 µg/ml
[36] = test system: Acinetobacter baumannii; assay: Synergistic antibacterial activity against ADC deleted Acinetobacter baumannii transfected with pWH1266 OXA-23 assessed as meropenem MIC at 4 ug/ml by broth microdilution method; assay type: functional; settings: dose 4 µg/ml

SMILES	MIC [1] [µg/mL]	MIC [2] [µg/mL]	MIC [3] [µg/mL]	MIC [4] [µg/mL]	MIC [5] [µg/mL]	MIC [6] [µg/mL]	MIC [7] [µg/mL]	MIC [8] [µg/mL]	MIC [9] [µg/mL]	MIC [10] [µg/mL]	MIC [11] [µg/mL]	MIC [12] [µg/mL]	K [13]	MIC [14] [µg/mL]	MIC [15] [µg/mL]	MIC [16] [µg/mL]	MIC [17] [µg/mL]	MIC [18] [µg/mL]	MIC [19] [µg/mL]	MIC [20] [µg/mL]	also measured
O=C(NNC(=O)[C@@H]1CC[C@@H]2CN1C(=O)N2OS(=O)(=O)O)[C@@H]1CCNC1	16	> 16	0.5	≤ 0.12	≤ 0.12	≤ 0.12	≤ 0.12	8	≤ 0.12	≤ 0.12	2	≤ 0.12	6.3 10^5/M/s	≤ 0.12	16	> 16	≤ 0.12	≤ 0.12	≤ 0.12	> 16	MIC [21]: ≤ 0.12 µg/mL; MIC [22]: ≤ 0.12 µg/mL; T1/2 [23]: 33 min; MIC [24]: 0.5 µg/mL; MIC [25]: ≤ 0.12 µg/mL; MIC [26]: ≤ 0.12 µg/mL; MIC [27]: ≤ 0.12 µg/mL; MIC [28]: ≤ 0.12 µg/mL; MIC [29]: 1 µg/mL; T1/2 [30]: 13 min; MIC [31]: ≤ 0.12 µg/mL; MIC [32]: ≤ 0.12 µg/mL; MIC [33]: ≤ 0.12 µg/mL; MIC [34]: ≤ 0.12 µg/mL; MIC [35]: ≤ 0.12 µg/mL
O=C(NNC(=O)[C@@H]1CC[C@@H]2CN1C(=O)N2OS(=O)(=O)O)[C@@H]1CCCNC1 [ZIDEBACTAM]	16	> 16	8	≤ 0.12	≤ 0.12	≤ 0.12	≤ 0.12	16	≤ 0.12	≤ 0.12	2	≤ 0.12	4.8 10^5/M/s	≤ 0.12	16	> 16	≤ 0.12	≤ 0.12	≤ 0.12	> 16	MIC [36]: > 16 µg/mL; MIC [22]: ≤ 0.12 µg/mL; T1/2 [23]: 29 min; MIC [24]: 0.25 µg/mL; MIC [25]: ≤ 0.12 µg/mL; MIC [26]: 0.5 µg/mL; MIC [27]: ≤ 0.12 µg/mL; MIC [28]: ≤ 0.12 µg/mL; MIC [29]: 1 µg/mL; T1/2 [30]: 11 min; MIC [31]: ≤ 0.12 µg/mL; MIC [32]: ≤ 0.12 µg/mL; MIC [33]: ≤ 0.12 µg/mL; MIC [34]: ≤ 0.12 µg/mL; MIC [35]: ≤ 0.12 µg/mL
